Series [1] is described as follows: Half life in human plasma by HPLC analysis. It counts as ADME, cell-free. An outline of the steps: (§1)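 Compound was incubated in human or mouse plasma and its remaining level followed over time to obtain t1/2. Each point is n = 3 with standard deviation bars.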
Series [2] can be described thus: Intrinsic clearance in human liver microsomes at 1 mg/ml in presence of NADPH regenerating system by HPLC analysis. Particulars: read-out: CLH. It counts as ADME, microsome. The gist of the method:
(§2)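 Human and mouse liver microsomes at 1.0 mg/mL. Compound disappearance was tracked over time to give half-life and intrinsic clearance (Clint, µL/min/mg). Data are the mean of triplicates with SD (n = 3).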

The nature of series [3]: Half life in ICR (CD-1) mouse at 20 mg/kg, po administered as single dose by LC-MS analysis. It counts as ADME, organism-based. The settings on record: in vivo. The gist of the method:
(§3)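 Male mice got a single 20 mg/kg dose, either IV or oral (PO), with separate groups for each route. Plasma concentration–time profiles were followed, and parameters were taken from mean ± SD curves (n = 3).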

Series [4] deals with Mus musculus. The series can be described thus: AUC (0 to t) in ICR (CD-1) mouse at 20 mg/kg, iv administered as single dose by LC-MS analysis. It counts as ADME, organism-based. Particulars: in vivo. The gist of the method: as §3
The subject of series [5] is Mus musculus. In words: Cmax in ICR (CD-1) mouse at 20 mg/kg, iv administered as single dose by LC-MS analysis. Also noted: dose 20 mg/kg, route intravenous. The settings on record: in vivo. In kind it is ADME, organism-based. The gist of the method: as §3
The target in series [6] is Genome polyprotein (Enterovirus A71) (UniProt A0A1D8D5K2). In words: Covalent binding affinity to EV71 3C protease expressed in Escherichia coli BL21(DE3) at 2 mg/ml incubated for 2 to 3 hrs and measured after trypsin digestion by LC-MS/MS analysis.
Genome polyprotein (Enterovirus A71), sequence (A0A1D8D5K2 as listed by the source): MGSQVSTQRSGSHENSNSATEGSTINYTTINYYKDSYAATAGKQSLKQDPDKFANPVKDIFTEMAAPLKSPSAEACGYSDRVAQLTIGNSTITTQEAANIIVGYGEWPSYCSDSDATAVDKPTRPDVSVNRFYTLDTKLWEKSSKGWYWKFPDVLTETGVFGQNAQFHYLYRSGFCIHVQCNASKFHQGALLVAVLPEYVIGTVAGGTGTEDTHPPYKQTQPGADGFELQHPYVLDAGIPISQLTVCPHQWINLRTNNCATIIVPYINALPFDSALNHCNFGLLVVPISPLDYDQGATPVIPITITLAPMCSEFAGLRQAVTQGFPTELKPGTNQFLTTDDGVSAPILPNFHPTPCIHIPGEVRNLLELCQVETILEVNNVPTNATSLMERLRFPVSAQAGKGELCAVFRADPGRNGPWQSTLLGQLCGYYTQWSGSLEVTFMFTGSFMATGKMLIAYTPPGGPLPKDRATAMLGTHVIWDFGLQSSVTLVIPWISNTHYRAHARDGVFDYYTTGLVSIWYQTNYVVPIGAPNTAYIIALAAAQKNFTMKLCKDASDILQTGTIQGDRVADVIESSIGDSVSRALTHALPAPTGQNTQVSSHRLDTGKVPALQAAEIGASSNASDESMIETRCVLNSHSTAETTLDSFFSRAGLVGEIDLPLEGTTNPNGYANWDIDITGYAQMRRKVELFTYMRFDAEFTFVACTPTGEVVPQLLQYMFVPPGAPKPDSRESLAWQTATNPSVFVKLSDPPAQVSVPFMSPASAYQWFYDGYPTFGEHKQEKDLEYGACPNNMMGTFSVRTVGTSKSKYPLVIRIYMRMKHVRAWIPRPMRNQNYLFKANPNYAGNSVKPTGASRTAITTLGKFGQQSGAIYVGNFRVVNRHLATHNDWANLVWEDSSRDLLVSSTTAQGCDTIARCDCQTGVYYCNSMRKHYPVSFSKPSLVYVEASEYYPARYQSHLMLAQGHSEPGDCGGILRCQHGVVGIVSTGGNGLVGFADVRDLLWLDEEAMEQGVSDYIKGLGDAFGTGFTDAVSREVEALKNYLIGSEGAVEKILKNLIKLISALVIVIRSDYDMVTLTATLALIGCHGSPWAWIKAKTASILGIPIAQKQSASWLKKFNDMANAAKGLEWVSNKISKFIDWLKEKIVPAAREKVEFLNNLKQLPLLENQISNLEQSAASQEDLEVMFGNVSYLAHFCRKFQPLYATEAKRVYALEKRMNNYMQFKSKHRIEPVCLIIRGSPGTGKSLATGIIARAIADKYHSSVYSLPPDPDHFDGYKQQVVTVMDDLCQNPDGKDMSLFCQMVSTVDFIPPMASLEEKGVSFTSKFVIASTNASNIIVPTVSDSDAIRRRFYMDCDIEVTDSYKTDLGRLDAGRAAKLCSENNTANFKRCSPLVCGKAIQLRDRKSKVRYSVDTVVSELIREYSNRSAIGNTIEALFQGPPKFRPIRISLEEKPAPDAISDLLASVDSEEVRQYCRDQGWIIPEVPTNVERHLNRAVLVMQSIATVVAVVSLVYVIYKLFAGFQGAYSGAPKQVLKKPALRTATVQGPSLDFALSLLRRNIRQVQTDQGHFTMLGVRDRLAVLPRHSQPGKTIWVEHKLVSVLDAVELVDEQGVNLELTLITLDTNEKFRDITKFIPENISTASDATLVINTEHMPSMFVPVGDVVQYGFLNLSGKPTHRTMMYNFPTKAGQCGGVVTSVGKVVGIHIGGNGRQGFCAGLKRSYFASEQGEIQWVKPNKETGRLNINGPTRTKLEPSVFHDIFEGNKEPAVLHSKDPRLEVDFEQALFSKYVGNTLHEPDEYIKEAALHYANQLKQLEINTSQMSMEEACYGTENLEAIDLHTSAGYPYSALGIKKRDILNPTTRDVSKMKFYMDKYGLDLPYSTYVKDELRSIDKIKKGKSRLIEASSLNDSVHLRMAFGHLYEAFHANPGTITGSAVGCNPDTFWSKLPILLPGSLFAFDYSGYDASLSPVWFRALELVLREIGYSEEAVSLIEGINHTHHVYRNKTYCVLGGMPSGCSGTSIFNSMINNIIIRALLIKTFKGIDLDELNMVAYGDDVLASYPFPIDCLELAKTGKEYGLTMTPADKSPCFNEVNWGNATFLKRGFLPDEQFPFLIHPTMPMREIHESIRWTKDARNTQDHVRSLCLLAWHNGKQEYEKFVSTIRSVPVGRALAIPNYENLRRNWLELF
Series [7] has as its system Mus musculus. The series can be described thus: Cmax in ICR (CD-1) mouse at 20 mg/kg, po administered as single dose by LC-MS analysis. It counts as ADME, organism-based. Also noted: dose 20 mg/kg, route oral. The settings on record: in vivo. An outline of the steps: as §3
Series [8] deals with Mus musculus. The series can be described thus: AUC (0 to t) in ICR (CD-1) mouse at 20 mg/kg, po administered as single dose by LC-MS analysis. In kind it is ADME, organism-based. Particulars: in vivo. The gist of the method:
as §3

In a further series the test system is Enterovirus A71. In words: Antiviral activity against Enterovirus A71 infected in human RD cells receiving pEV71-Luc subgenomic replicon stocks from HEK-293T cells. It counts as functional, organism-based. Particulars: Enterovirus A. The gist of the method: (§4)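 Values (EC50, CC50) are the average of three independent experiments, with SEM (n = 3).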
In general terms: A replicon is a self-replicating genome or part of one, used to study replication in cells.

Series [9] is described as follows: Tmax in ICR (CD-1) mouse at 20 mg/kg, iv administered as single dose by LC-MS analysis. The settings on record: in vivo. It counts as ADME, organism-based. An outline of the steps:
as §3

Series [10] in a line: Half life in ICR (CD-1) mouse at 20 mg/kg, iv administered as single dose by LC-MS analysis. In kind it is ADME, organism-based. Particulars: in vivo. The gist of the method: as §3
The nature of series [11]: Intrinsic clearance in mouse liver microsomes at 1 mg/ml in presence of NADPH regenerating system by HPLC analysis. It counts as ADME, microsome. Particulars: read-out: CLH. The gist of the method: as §2
A general note: Liver microsomes are a subcellular fraction often used to study metabolism.

The target in another series is Genome polyprotein (Enterovirus A71, UniProt A0A1D8D5K2). The series can be described thus: Inhibition of EV71 3C protease expressed in Escherichia coli BL21(DE3) using NMA-IEALFQGPPK(DNP)FR as substrate preincubated for 0.5 hrs followed by substrate addition by fluorescence assay. The gist of the method: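 Values reported as Ki (µM), each the mean of three independent experiments with SEM (n=3).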
Genome polyprotein, sequence (A0A1D8D5K2 whole entry): as the sequence (A0A1D8D5K2 as listed by the source) above

The nature of series [12]: Half life in mouse liver microsomes at 1 mg/ml in presence of NADPH regenerating system by HPLC analysis. It counts as ADME, microsome. An outline of the steps:
as §2

A short description of series [13]: Half life in ICR (CD-1) mouse plasma by HPLC analysis. In kind it is ADME, cell-free. An outline of the steps:
as §1

A short description of series [14]: Half life in human liver microsomes at 1 mg/ml in presence of NADPH regenerating system by HPLC analysis. In kind it is ADME, microsome. The gist of the method: as §2
Series [15] can be described thus: Cytotoxicity in human RD cells assessed as reduction in cell viability incubated for 24 hrs by WST1 assay. It counts as cell-based. The gist of the method: as §4
Background: Tetrazolium dyes change colour on reduction, which living cells bring about.

Series [16] is described as follows: Tmax in ICR (CD-1) mouse at 20 mg/kg, po administered as single dose by LC-MS analysis. In kind it is ADME, organism-based. Particulars: in vivo. The gist of the method:
as §3

Active and inactive are the calls of the source. A value given as a limit tells only on which side of the number the result lay.

Take `CCCN1C(=N)[C@@H]([C@H](C[C@@H]2CCCNC2=O)NC(=O)[C@H](Cc2ccc(F)cc2)NC(=O)c2cc(C)on2)OC1=O`: the half-life in [1] was more than 120 min; in series [3], 60 min; in series [10] it was 51 min; in series [12] it was 35 min; in series [13], more than 120 min; in series [14], 40 min. Also, the microsomal CLint is 17 µL/min/mg in [2] and 20 µL/min/mg in [11]. Moreover, the AUCt in the series with Mus musculus [4] stood at 2340 ng·h/mL; in the series with Mus musculus [8], 7.9 mg·min/mL. Further, the highest concentration (Cmax) in the series on Mus musculus [5] was found to be 8200 ng/mL; with Mus musculus [7] it was 150 ng/mL. Also, the outcome in series [6] was inactive. Besides, in the series on Enterovirus A71, the half-maximal effective concentration (EC50) amounted to 210 nM. For the same compound, the Tmax in series [9] is 5 min; in [16], 15 min. The same compound had a Ki at Genome polyprotein of 83 nM. Also, the cytotoxic concentration (CC50) at 24 h in series [15] is more than 100000 nM.

What is called half-life is the time needed for the level to fall by half in the phase considered. What is called Cmax is the maximum level reached in the sampled fluid or tissue. A word on the EC50: it is the concentration needed to bring the measured effect to its halfway point. A lower EC50 goes with greater potency. As a reminder, the Tmax is the time at which the peak concentration occurs. What is called Ki is a dissociation constant, usually derived from enzyme kinetics or from competition with a known ligand. Higher therefore signals lower affinity. As usually defined, the CC50 is the concentration that lowers cell viability or growth by half.

The values above are taken from ChEMBL document CHEMBL4257576, “4-Iminooxazolidin-2-one as a Bioisostere of the Cyanohydrin Moiety: Inhibitors of Enterovirus 71 3C Protease” (J Med Chem, 2018).
